ChEMBL document CHEMBL2157941, “Synthesis and characterization of some new quinoline based derivatives endowed with broad spectrum antimicrobial potency” (2012)
≈ marks a conversion by molar mass, not a printed value.

Assays:
Assay type in all cases: functional
Candida albicans = test: Antifungal activity against Candida albicans MTCC 227 after 48 hrs by serial broth dilution method; details: MTCC 227, 48 h
Procedure, shortened: (§1)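 Read-out was the individual minimum inhibitory concentration for each bacterial or fungal strain.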

Escherichia coli = test: Antibacterial activity against Escherichia coli MTCC 443 after 24 hrs by serial broth dilution method; details: MTCC 443, 24 h; procedure, shortened: as §1
Streptococcus pyogenes = test: Antibacterial activity against Streptococcus pyogenes MTCC 442 after 24 hrs by serial broth dilution method; details: MTCC 442, 24 h; procedure, shortened: as §1
Aspergillus clavatus = test: Antifungal activity against Aspergillus clavatus MTCC 1323 after 48 hrs by serial broth dilution method; details: MTCC 1323, 48 h; procedure, shortened: as §1
Pseudomonas aeruginosa = test: Antibacterial activity against Pseudomonas aeruginosa MTCC 1688 after 24 hrs by serial broth dilution method; details: MTCC 1688, 24 h; procedure, shortened: as §1
Staphylococcus aureus = test: Antibacterial activity against Staphylococcus aureus MTCC 96 after 24 hrs by serial broth dilution method; details: MTCC 96, 24 h; procedure, shortened: as §1
Aspergillus niger = test: Antifungal activity against Aspergillus niger MTCC 282 after 48 hrs by serial broth dilution method; details: MTCC 282, 48 h; procedure, shortened: as §1

Row | Compound | MIC (Candida albicans) [µg/mL] | MIC (Escherichia coli) [µg/mL] | MIC (Streptococcus pyogenes) [µg/mL] | MIC (Aspergillus clavatus) [µg/mL] | MIC (Pseudomonas aeruginosa) [µg/mL] | MIC (Staphylococcus aureus) [µg/mL] | MIC (Aspergillus niger) [µg/mL]
1 | O=C(CN1CCOCC1)Nc1nc(-c2ccccc2O)cc(-c2cc3cc(F)ccc3nc2Cl)n1 | 1000 (≈ 2020 µM) | 1000 (≈ 2020 µM) | 500 (≈ 1010 µM) | 500 (≈ 1010 µM) | 500 (≈ 1010 µM) | 500 (≈ 1010 µM) | 250 (≈ 506 µM)
2 | COc1ccc(-c2cc(-c3cc4cc(F)ccc4nc3Cl)nc(NC(=O)CN3CCOCC3)n2)cc1 | 1000 (≈ 1970 µM) | 500 (≈ 984 µM) | 250 (≈ 492 µM) | 500 (≈ 984 µM) | 250 (≈ 492 µM) | 500 (≈ 984 µM) | 250 (≈ 492 µM)
3 | O=C(CN1CCOCC1)Nc1nc(-c2ccccc2[N+](=O)[O-])cc(-c2cc3cc(F)ccc3nc2Cl)n1 | 100 (≈ 191 µM) | 100 (≈ 191 µM) | 50 (≈ 95.6 µM) | 100 (≈ 191 µM) | 100 (≈ 191 µM) | 50 (≈ 95.6 µM) | 50 (≈ 95.6 µM)
4 | O=C1CSC(N2N=C(c3ccccc3F)CC2c2cc3cc(F)ccc3nc2Cl)=N1 (centres undefined) | 250 (≈ 564 µM) | 25 (≈ 56.4 µM) | 100 (≈ 226 µM) | 500 (≈ 1130 µM) | 50 (≈ 113 µM) | 100 (≈ 226 µM) | 50 (≈ 113 µM)
5 | O=C1CSC(N2N=C(c3ccc(Cl)cc3)CC2c2cc3cc(F)ccc3nc2Cl)=N1 (centres undefined) | 500 (≈ 1090 µM) | 500 (≈ 1090 µM) | 50 (≈ 109 µM) | 100 (≈ 218 µM) | 250 (≈ 544 µM) | 50 (≈ 109 µM) | 50 (≈ 109 µM)
6 | O=C(CN1CCOCC1)Nc1nc(-c2ccccc2F)cc(-c2cc3cc(F)ccc3nc2Cl)n1 | 100 (≈ 202 µM) | 12.5 (≈ 25.2 µM) | 50 (≈ 101 µM) | 25 (≈ 50.4 µM) | 25 (≈ 50.4 µM) | 50 (≈ 101 µM) | 50 (≈ 101 µM)
7 | O=C1CSC(N2N=C(c3cccc(F)c3)CC2c2cc3cc(F)ccc3nc2Cl)=N1 (centres undefined) | 100 (≈ 226 µM) | 500 (≈ 1130 µM) | 500 (≈ 1130 µM) | 500 (≈ 1130 µM) | 250 (≈ 564 µM) | 500 (≈ 1130 µM) | 500 (≈ 1130 µM)
8 | O=C1CSC(N2N=C(c3ccccc3Cl)CC2c2cc3cc(F)ccc3nc2Cl)=N1 (centres undefined) | 500 (≈ 1090 µM) | 50 (≈ 109 µM) | 50 (≈ 109 µM) | 50 (≈ 109 µM) | 100 (≈ 218 µM) | 250 (≈ 544 µM) | 100 (≈ 218 µM)
9 | O=C(O)c1cn(C2CC2)c2cc(N3CCNCC3)c(F)cc2c1=O [CIPROFLOXACIN] |  | 25 (≈ 75.4 µM) | 50 (≈ 151 µM) |  |  | 50 (≈ 151 µM) | 
10 | O=C(CN1CCOCC1)Nc1nc(-c2ccc([N+](=O)[O-])cc2)cc(-c2cc3cc(F)ccc3nc2Cl)n1 | 100 (≈ 191 µM) | 25 (≈ 47.8 µM) | 100 (≈ 191 µM) | 50 (≈ 95.6 µM) | 50 (≈ 95.6 µM) | 100 (≈ 191 µM) | 100 (≈ 191 µM)
11 | O=C(CN1CCOCC1)Nc1nc(-c2ccccc2)cc(-c2cc3cc(F)ccc3nc2Cl)n1 | 1000 (≈ 2090 µM) | 250 (≈ 523 µM) | 250 (≈ 523 µM) | 250 (≈ 523 µM) | 500 (≈ 1050 µM) | 500 (≈ 1050 µM) | 500 (≈ 1050 µM)

Continued by falling MIC (Candida albicans), values first:

Row | MIC (Candida albicans) [µg/mL] | MIC (Escherichia coli) [µg/mL] | MIC (Streptococcus pyogenes) [µg/mL] | MIC (Aspergillus clavatus) [µg/mL] | MIC (Pseudomonas aeruginosa) [µg/mL] | MIC (Staphylococcus aureus) [µg/mL] | MIC (Aspergillus niger) [µg/mL] | Compound
12 | 1000 (≈ 2350 µM) | 500 (≈ 1180 µM) | 1000 (≈ 2350 µM) | 500 (≈ 1180 µM) | 250 (≈ 588 µM) | 500 (≈ 1180 µM) | 1000 (≈ 2350 µM) | O=C1CSC(N2N=C(c3ccccc3)CC2c2cc3cc(F)ccc3nc2Cl)=N1 (centres undefined)
13 | 1000 (≈ 2200 µM) | 1000 (≈ 2200 µM) | 1000 (≈ 2200 µM) | 500 (≈ 1100 µM) | 1000 (≈ 2200 µM) | 500 (≈ 1100 µM) | 500 (≈ 1100 µM) | COc1ccc(C2=NN(C3=NC(=O)CS3)C(c3cc4cc(F)ccc4nc3Cl)C2)cc1 (centres undefined)
14 | 1000 (≈ 2270 µM) | 500 (≈ 1130 µM) | 250 (≈ 567 µM) | 1000 (≈ 2270 µM) | 250 (≈ 567 µM) | 500 (≈ 1130 µM) | 500 (≈ 1130 µM) | O=C1CSC(N2N=C(c3ccc(O)cc3)CC2c2cc3cc(F)ccc3nc2Cl)=N1 (centres undefined)
15 | 1000 (≈ 2260 µM) | 50 (≈ 113 µM) | 25 (≈ 56.4 µM) | 100 (≈ 226 µM) | 50 (≈ 113 µM) | 100 (≈ 226 µM) | 250 (≈ 564 µM) | O=C1CSC(N2N=C(c3ccc(F)cc3)CC2c2cc3cc(F)ccc3nc2Cl)=N1 (centres undefined)
16 | 1000 (≈ 2270 µM) | 250 (≈ 567 µM) | 500 (≈ 1130 µM) | 1000 (≈ 2270 µM) | 500 (≈ 1130 µM) | 1000 (≈ 2270 µM) | 1000 (≈ 2270 µM) | O=C1CSC(N2N=C(c3ccccc3O)CC2c2cc3cc(F)ccc3nc2Cl)=N1 (centres undefined)
17 | 500 (≈ 1010 µM) | 500 (≈ 1010 µM) | 1000 (≈ 2020 µM) | 1000 (≈ 2020 µM) | 1000 (≈ 2020 µM) | 1000 (≈ 2020 µM) | 500 (≈ 1010 µM) | O=C(CN1CCOCC1)Nc1nc(-c2ccc(O)cc2)cc(-c2cc3cc(F)ccc3nc2Cl)n1
18 | 500 (≈ 1420 µM) |  |  | 100 (≈ 283 µM) |  |  | 100 (≈ 283 µM) | COC1=CC(=O)C[C@@H](C)[C@]12Oc1c(Cl)c(OC)cc(OC)c1C2=O [GRISEOFULVIN]
19 | 500 (≈ 976 µM) | 50 (≈ 97.6 µM) | 100 (≈ 195 µM) | 100 (≈ 195 µM) | 100 (≈ 195 µM) | 100 (≈ 195 µM) | 100 (≈ 195 µM) | O=C(CN1CCOCC1)Nc1nc(-c2ccccc2Cl)cc(-c2cc3cc(F)ccc3nc2Cl)n1
20 | 500 (≈ 1060 µM) | 250 (≈ 532 µM) | 500 (≈ 1060 µM) | 50 (≈ 106 µM) | 500 (≈ 1060 µM) | 1000 (≈ 2130 µM) | 100 (≈ 213 µM) | O=C1CSC(N2N=C(c3cccc([N+](=O)[O-])c3)CC2c2cc3cc(F)ccc3nc2Cl)=N1 (centres undefined)
21 | 250 (≈ 504 µM) | 100 (≈ 202 µM) | 250 (≈ 504 µM) | 250 (≈ 504 µM) | 100 (≈ 202 µM) | 250 (≈ 504 µM) | 250 (≈ 504 µM) | O=C(CN1CCOCC1)Nc1nc(-c2cccc(F)c2)cc(-c2cc3cc(F)ccc3nc2Cl)n1
22 | 250 (≈ 532 µM) | 50 (≈ 106 µM) | 50 (≈ 106 µM) | 100 (≈ 213 µM) | 100 (≈ 213 µM) | 250 (≈ 532 µM) | 100 (≈ 213 µM) | O=C1CSC(N2N=C(c3ccc([N+](=O)[O-])cc3)CC2c2cc3cc(F)ccc3nc2Cl)=N1 (centres undefined)
23 | 250 (≈ 478 µM) | 250 (≈ 478 µM) | 100 (≈ 191 µM) | 500 (≈ 956 µM) | 100 (≈ 191 µM) | 250 (≈ 478 µM) | 100 (≈ 191 µM) | O=C(CN1CCOCC1)Nc1nc(-c2cccc([N+](=O)[O-])c2)cc(-c2cc3cc(F)ccc3nc2Cl)n1
24 | 250 (≈ 488 µM) | 100 (≈ 195 µM) | 100 (≈ 195 µM) | 100 (≈ 195 µM) | 50 (≈ 97.6 µM) | 250 (≈ 488 µM) | 100 (≈ 195 µM) | O=C(CN1CCOCC1)Nc1nc(-c2ccc(Cl)cc2)cc(-c2cc3cc(F)ccc3nc2Cl)n1
25 | 100 (≈ 202 µM) | 50 (≈ 101 µM) | 100 (≈ 202 µM) | 100 (≈ 202 µM) | 50 (≈ 101 µM) | 100 (≈ 202 µM) | 100 (≈ 202 µM) | O=C(CN1CCOCC1)Nc1nc(-c2ccc(F)cc2)cc(-c2cc3cc(F)ccc3nc2Cl)n1
26 | 100 (≈ 213 µM) | 25 (≈ 53.2 µM) | 25 (≈ 53.2 µM) | 12.5 (≈ 26.6 µM) | 12.5 (≈ 26.6 µM) | 100 (≈ 213 µM) | 25 (≈ 53.2 µM) | O=C1CSC(N2N=C(c3ccccc3[N+](=O)[O-])CC2c2cc3cc(F)ccc3nc2Cl)=N1 (centres undefined)
